Measured values of several laboratories.
Each line is one published result; the experiments were not run side by side.
Target: Protein kinase C eta type (PRKCH, Homo sapiens, UniProt P24723)

Compound | test | setting | endpoint | result
COc1cc(Nc2ncc(F)c(Nc3ccc4c(n3)NC(=O)C(C)(C)O4)n2)cc(OC)c1OC | binding | 10 µM | inhibition | 0%
N#CC1(c2ccccn2)CCN(Cc2cc(C(=O)O)c(=O)n3ccccc23)CC1 | cell-free assay, competition with immobilised ligand | 1 µM | remaining binding | 100%
Cn1cc(-c2cc(F)cc(N3CCn4c(cc5c4CCCC5)C3=O)c2CO)cc(Nc2ccc(N3CCN(C4COC4)CC3)cn2)c1=O | enzyme activity, inhibitor | 0.1 µM | inhibition | 4%
COc1ncccc1-c1cnn2ccc(N3CCN(C(=O)OC(C)C)CC3)nc12 | binding, competition with immobilised ligand | 1 µM | remaining binding | 49%
Cc1nn(C)cc1-c1nc2c(N3CCN(Cc4ccc(Cl)cc4)CC3)c(Cl)cnc2[nH]1 | binding, competition with immobilised ligand | 1 µM | remaining binding | 100%
Cn1cncc1[C@](O)(COc1ccc(C#N)cc1-c1ccc(OC(F)(F)F)cc1)c1ccc(C#N)cc1 | cell-free assay, competition with immobilised ligand | 1 µM | remaining binding | 94%
Cn1cc(-c2cccc(N3CCc4c(sc5c4CC(C)(C)C5)C3=O)c2CO)cc(Nc2ccncn2)c1=O | enzyme activity, inhibitor | 1 µM | inhibition | 20%
Nc1ncc(-c2nc(N3CCOCC3)nc(N3CCOCC3)n2)c(C(F)F)n1 | cell-free assay, competition with immobilised ligand | 10 µM | remaining binding | 91%
